# Source: PubChem
# APJ ag = APJ receptor agonism. P35414. 0.11% of 330,000 active. AID 2520. activation, % at 20 µM. CHO-K1 APJ PathHunter beta-arrestin, luminescence; 0% DMSO wells, 100% apelin;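 active = activation more than six SD over the plate average, tested at 20 µM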;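 also: 0% = DMSO alone and 100% = apelin-13 at 10 nM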
# Target sequence (P35414 whole entry, looked up): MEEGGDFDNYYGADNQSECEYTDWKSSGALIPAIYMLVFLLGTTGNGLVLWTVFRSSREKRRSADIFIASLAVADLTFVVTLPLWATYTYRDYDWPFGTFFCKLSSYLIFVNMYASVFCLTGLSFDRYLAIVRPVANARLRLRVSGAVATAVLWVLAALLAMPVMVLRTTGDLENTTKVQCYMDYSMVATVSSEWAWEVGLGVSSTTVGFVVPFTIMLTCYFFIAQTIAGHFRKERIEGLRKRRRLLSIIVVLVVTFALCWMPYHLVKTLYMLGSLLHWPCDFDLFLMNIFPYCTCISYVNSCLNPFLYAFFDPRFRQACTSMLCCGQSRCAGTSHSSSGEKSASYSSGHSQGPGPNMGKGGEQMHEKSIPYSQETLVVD
#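 Incubation: overnight seeding, 90 min compound at 25 °C, 1 h detection; test system: PathHunter CHO-K1 APJ (AGTRL-1) beta-arrestin reporter cells; amount: 1000 cells/well; doses: one dose, 20 µM compound, 1% DMSO; measured by: beta-gal luminescence; measure: agonist-driven arrestin binding to APJ; benchmarks: negative DMSO alone, positive Apelin-13 at 10 nM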
# HTR2A ag = activates the mouse 5-HT2A serotonin receptor. P35363. CHO-K1 mHTR2A beta-arrestin complementation, luminescence; percent of 30 µM serotonin response. activation, % at 7.6 µM. 0.66% of 360,000 active. AID 624169;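 active = activation above a run cutoff, the mean activation of all tested compounds plus 3 SD, cut at about 14% in these data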;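 also: 0% = plate median of compound wells and 100% = 30 µM serotonin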
# APJ antag = antagonists of human APJ apelin receptor | CHO-K1 APJ beta-arrestin complementation, luminescence | 0.32% of 330,000 active | inhibition, % at 20 µM | P35414;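 active = inhibition above about 40% at 20 µM, limit read from the data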;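 also: cells challenged with 10 nM apelin-13 agonist together with compound; plate controls were apelin-13 plus DMSO wells for no effect and DMSO wells lacking apelin-13 for full effect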
# EBI2 block = antagonists of human EBI2 receptor; P32249; EBI2 beta-arrestin recruitment, luminescence, 7a,25-OHC stimulated; inhibition, % at 5 µM; 0.81% of 360,000 active; AID 651636; in the data active = inhibition above about 38%;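 also: enzyme fragment complementation signal reports receptor beta-arrestin coupling in cells; 0% = agonist plus DMSO wells and 100% = wells without agonist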
# CXCR6 block = CXCR6 (human) receptor inhibition; O00574; CHO-K1 PathHunter CXCR6 beta-arrestin, luminescence; inhibition, % at 20 µM; 0.36% of 360,000 active; in the data active = inhibition above about 34%, passing the limit was not always enough;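 also: antagonist mode with CXCL16 agonist at 10 nM final; 0% = 10 nM CXCL16 with DMSO and 100% = unstimulated wells without agonist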
# CCR6 antagonist = CCR6 (human) receptor antagonism. CHO-K1 CCR6 PathHunter beta-arrestin, luminescence, CCL20-stimulated. inhibition, % at 20 µM. 0.49% of 340,000 active. AID 493098;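 active = compounds whose inhibition of the agonist-driven luminescence signal at 20 µM reaches about 50%, limit read from the data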;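 also: cells stimulated with CCL20 at 14 nM final; plate controls were DMSO with CCL20 for no effect and DMSO without agonist for full effect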
# MOR ag counter = activates human mu opioid receptor in HTR2A counterscreen; shares compounds with HTR2A ag; U2OS OPRM1 beta-arrestin PathHunter, luminescence; DMSO 0%, DAMGO 9.3 µM 100%; activation, % at 9.3 µM; 5.3% of 2,300 active; AID 624380;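 active = mean activation above the mean of DMSO-only wells plus 3 SD, cut at about 0.5% in these data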
# HTR2A ag conf = mouse HTR2A agonism confirmed | shares compounds with HTR2A ag | CHO-K1 PathHunter beta-arrestin recruitment, luminescence; DMSO 0%, 30 µM serotonin 100% | activation, % at 7.6 µM | 19% of 2,300 active | AID 624381;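 active = mean activation across triplicates above the hit threshold derived in the original primary screen, cut at about 15% in these data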
# Numbers without * were called inactive; . = no result shown. Compounds with a hit are over-represented: about 2.1% of the library has one in this group of screens.
SMILES,APJ ag,HTR2A ag,APJ antag,EBI2 block,CXCR6 block,CCR6 antagonist,MOR ag counter,HTR2A ag conf
COc1ccc(-n2c(Cc3cccn3C)nnc2SCC(=O)Nc2ccccc2F)cc1,-1,0,-51,36,-1,16,.,.
COCCCNCc1cc(C)n(-c2cc(S(=O)(=O)N3CCOCC3)ccc2N2CCCC2)c1C,.,2,.,-4,0,14,.,.
C=CCOC(=O)c1ccccc1C(=O)OCC1CO1 (configuration not stated),.,23*,.,-4,2,6,0,4
CCCN1C(=O)/C(=C/c2ccc(N3CCCC3)c(C)c2)NC1=S,6,17*,24,35,13,31,0,9
COC(=O)c1cc(=O)nc(NN=Cc2ccc(OC)cc2)s1,.,17*,.,9,9,.,0,0
Cc1ccccc1OCCC(=O)OCC(=O)NC1CCCC1,7,0,6,2,5,3,.,.
Cn1c(Cc2cccs2)nnc1SCC(=O)Nc1ccc(F)cc1F,-8,15*,7,-2,-2,-13,0,-4
Cc1oc(S(=O)(=O)N2CCOCC2)cc1C(=O)Nc1ccc(F)cc1,-1,2,3,-3,-12,-10,.,.
Cc1ccccc1C(=O)N1CCC(C(=O)OCC(=O)Nc2cccc([N+](=O)[O-])c2C)CC1,1,10,-2,-6,3,5,.,.
CCOC(=O)c1c(O)c2c(n(Cc3ccco3)c1=O)CCCC2,2,15*,-24,-14,-3,-9,0,6
C#CCOCCOCCOCCNc1nc(N2CCN(C(=O)[C@H]([C@@H](C)O)n3cc(CCCCN)nn3)CC2)nc(N2CCN(C(=O)[C@H]([C@@H](C)CC)n3cc(CCCCN)nn3)CC2)n1,6,-2,-50,-3,1,-14,.,.
O=C(CSc1nnc(CNC(=O)c2ccc(F)cc2)o1)Nc1nccs1,-3,14*,-25,-18,0,2,-1,-3
O=C(/C=C/c1cccc(F)c1)Nc1cc(S(=O)(=O)N2CCOCC2)ccc1Cl,-1,9,5,13,-4,12,.,.
CCOC(=O)/C=C(\C)N1N=C(c2ccccc2)CC1c1ccccc1 (configuration not stated),-4,20*,16,0,-3,9,-1,-3
Cc1ccccc1C(=O)Nc1nc(SCc2ccc(Cl)cc2)n[nH]1,-3,-2,-20,19,-2,11,.,.
COCCN1Cc2cccc(C(=O)Nc3cc(C)cc(C)c3)c2C1=O,1,-4,-1,11,3,11,.,.
COc1ccc(/C=N/NC(=O)c2cccc([N+](=O)[O-])c2)cc1OC(=O)c1ccc(C)cc1,-3,20*,-6,4,2,2,0,-8
FC(F)(F)Oc1ccc(Nc2nc(N3CCOCC3)nc(N3CCOCC3)n2)cc1,-4,15*,7,4,4,10,0,-4
O=C(CN1C(=O)NC(Cc2ccccc2)C1=O)Nc1ccccc1OC(F)F (configuration not stated),-7,18*,28,-15,2,4,0,0
COc1ccc2[nH]c(C(=O)N3CCCN(Cc4ccc(F)cc4)CC3)cc2c1,2,-9,9,26,0,8,.,.
CC(=O)N(c1ccccc1C)C1CCCC1,1,1,5,-7,-4,6,.,.
COC(=O)C[C@H]1CC[C@@H](NC(=O)C2CC2)[C@@H](CO)O1,.,18*,.,-7,.,.,0,-1
CC1(C)c2[nH]c3ccccc3c2C[C@@H]2C(=O)N(c3cc(F)ccc3F)C(=O)N21,1,7,-67,11,0,7,.,.
CSc1ccc(/C=N/N2CCN(Cc3ccc(Cl)cc3)CC2)cc1,0,0,6,5,-9,3,.,.
COc1ccc(NC(=O)CSc2nnc(Cc3cccn3C)n2-c2ccc(C)cc2)cc1OC,-2,0,17,-8,-4,-7,.,.
SMILES,APJ ag,HTR2A ag,APJ antag,EBI2 block,CXCR6 block,CCR6 antagonist,MOR ag counter,HTR2A ag conf
CC(C)NNC(=O)c1ccncc1,-1,28*,2,-8,1,18,-1,45*
CCCCc1nnc(NC(=O)CSc2nc(=O)cc(N)n2-c2ccccc2)s1,-4,16*,-14,1,-1,-8,-1,-2
NC[C@@H]1O[C@H](C23CC4CC(CC(C4)C2)C3)Cc2c1ccc(O)c2O,.,26*,.,.,0,14,0,100*
COc1cc2c(cc1OC)CN(C(=O)C(C)(C)C)CC2,4,17*,7,-1,-3,2,-1,-4
O=C1NC[C@@H](CCCCN2C[C@H](Cc3ccccc3)N(CCC3CCCCC3)C(=O)C2=O)N(Cc2ccccc2)C1=O,.,15*,.,-2,3,.,-1,-5
Cc1ccccc1C(=O)N1CCC(C(=O)N2CCN(c3ncccn3)CC2)CC1,-4,2,-7,-2,1,-5,.,.
CCOc1ccc(-c2c(C(=O)N/N=C/c3ccc(O)cc3)nnn2-c2nonc2N)cc1,-4,-5,5,2,1,-2,.,.
CC(C)(C)c1csc(Sc2ccc([N+](=O)[O-])cn2)n1,5,18*,5,0,-10,-8,0.7*,4
COCCN=c1scc(-c2ccco2)n1/N=C/c1ccc(O)c(O)c1O,0,28*,-14,10,6,9,0,72*
Cc1cc(C)n(CCN(C)Cc2nc(Cc3ccccc3F)no2)n1,-3,38*,0,4,-1,0,-1,-2
Cc1ccc(-c2ccc(CN3C(C)C(=O)N(Cc4cn(Cc5ccco5)nn4)CCS3(=O)=O)cc2)cc1 (configuration not stated),.,18*,.,19,5,.,-1,-4
O=C(CSc1nc2ccc(Nc3nc(N4CCOCC4)nc(N4CCOCC4)n3)cc2s1)N1CCOCC1,-2,15*,-9,2,-4,-7,-1,-3
CSc1nc(SCC(=O)NCc2ccco2)c2c3c(sc2n1)COC(C)(C)C3,4,19*,5,20,7,9,-1,2
CC1(C)CC(N=C2C([N+](=O)[O-])=CC=C3C2=NC2(CCCCC2)N3O)CC(C)(C)N1,-2,-6,-21,4,7,13,.,.
